The results in this text go back to ChEMBL document CHEMBL3045298, “Furan-2,5-dimethylene-tethered bis-imidacloprid insecticide conferring high potency” (J Agric Food Chem, 2010).

Test [1] deals with T1, Nicotinic acetylcholine receptor alpha 5 subunit (Musca domestica, UniProt A9XFY4).
T1 sequence (A9XFY4 whole entry): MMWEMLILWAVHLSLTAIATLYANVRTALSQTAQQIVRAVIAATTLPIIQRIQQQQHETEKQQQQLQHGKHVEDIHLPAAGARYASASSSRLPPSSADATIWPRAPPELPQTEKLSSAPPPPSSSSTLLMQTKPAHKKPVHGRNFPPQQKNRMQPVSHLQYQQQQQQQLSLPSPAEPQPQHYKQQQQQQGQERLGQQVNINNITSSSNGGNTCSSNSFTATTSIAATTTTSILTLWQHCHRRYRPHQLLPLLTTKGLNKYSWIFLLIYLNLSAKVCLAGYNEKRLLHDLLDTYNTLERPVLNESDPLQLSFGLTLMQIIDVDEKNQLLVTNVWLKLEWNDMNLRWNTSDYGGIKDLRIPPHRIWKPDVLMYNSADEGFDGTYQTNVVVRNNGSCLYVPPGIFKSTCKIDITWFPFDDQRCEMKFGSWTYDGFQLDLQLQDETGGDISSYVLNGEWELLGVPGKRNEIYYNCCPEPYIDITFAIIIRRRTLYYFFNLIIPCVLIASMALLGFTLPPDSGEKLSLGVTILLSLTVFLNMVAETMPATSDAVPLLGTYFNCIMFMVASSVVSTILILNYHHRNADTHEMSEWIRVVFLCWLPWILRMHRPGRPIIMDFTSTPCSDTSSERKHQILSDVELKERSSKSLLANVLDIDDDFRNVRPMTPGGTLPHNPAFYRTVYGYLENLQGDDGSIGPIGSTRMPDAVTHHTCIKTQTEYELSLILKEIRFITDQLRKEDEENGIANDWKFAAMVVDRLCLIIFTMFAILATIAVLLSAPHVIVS
The test can be described thus: Displacement of [3H]IMI from Musca domestica (house fly) brain nicotinic acetylcholine receptor. In outline:
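Native housefly (Musca domestica) brain nAChR preparation with [3H]IMI radioligand at 5 nM (Kd 5.4 nM). IC50 is the molar concentration inhibiting 50% of specific [3H]IMI binding, fitted by iterative nonlinear least-squares regression. Ki derived as IC50/(1 + [L]/Kd).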
For orientation: Displacement assays read how much labelled ligand stays bound in the presence of the test substance.

Test [2] relates to Musca domestica. As to the kind of experiment: Insecticidal activity against Musca domestica (house fly) measured after intrathoracic compound injection in presence of cytochrome P450 inhibitor O-propyl O-(2-propynyl) phenylphosphonate. In kind it is functional. A digest of the protocol: (§1)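 Houseflies were first pretreated with the P450 inhibitor O-propyl O-(2-propynyl) phenylphosphonate, then dosed by intrathoracic injection. Lethality was scored 24 h after administration, and the 50% lethal dose was determined.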

Test [3] deals with Musca domestica. As to the kind of experiment: Insecticidal activity against Musca domestica (house fly) assessed as mortality at LD50 concentration intrathoracic injection in presence of cytochrome P450 inhibitor O-propyl O-(2-propynyl) phenylphosphonate. In kind it is functional. In outline: as §1

In general, Ki refers to the equilibrium dissociation constant of an inhibitor or competing ligand from its target. A high value points to lower affinity. As a reminder, the LD50 is the dose at which mortality reaches 50%. In test [1], `O=[N+]([O-])NC1=NCCN1Cc1ccc(Cl)nc1` [IMIDACLOPRID] displayed a Ki of 4.6 nM. The LD50 in the test with Musca domestica [2] came to 0.03 mg/kg.

What is called mortality is the percentage killed. For the molecule `O=[N+]([O-])/N=C1\N(Cc2ccc(Cl)nc2)CCN1Cc1ccccc1-c1ccccc1CN1CCN(Cc2ccc(Cl)nc2)/C1=N\[N+](=O)[O-]`, the Ki in test [1] was found to be 800 nM. The mortality with Musca domestica [3] worked out at 10%. Besides, the LD50 in the test with Musca domestica [2] is more than 1 mg/kg.

In test [1], `CC(C)(CCN1CCN(Cc2ccc(Cl)nc2)/C1=N\[N+](=O)[O-])CCN1CCN(Cc2ccc(Cl)nc2)/C1=N\[N+](=O)[O-]` displayed a Ki of 1460 nM. For the same molecule, the mortality in the test on Musca domestica [3] was determined as 0%. Also, the 50% lethal dose (LD50) in the test with Musca domestica [2] is more than 1 mg/kg.

Molecule `O=[N+]([O-])/N=C1\N(Cc2ccc(Cl)nc2)CCN1Cc1ccc(CN2CCN(Cc3ccc(Cl)nc3)/C2=N\[N+](=O)[O-])o1` yielded a Ki in test [1] of 30 nM. The median lethal dose (LD50) in the test on Musca domestica [2] stood at 0.14 mg/kg.

Consider `O=[N+]([O-])/N=C1\N(Cc2ccc(Cl)nc2)CCN1Cc1cncc(CN2CCN(Cc3ccc(Cl)nc3)/C2=N\[N+](=O)[O-])c1`, for which the affinity in test [1] corresponds to a Ki of 2300 nM. In addition, in the test on Musca domestica [3], the mortality is 10%. Further, the LD50 with Musca domestica [2] is more than 1 mg/kg.

`O=[N+]([O-])/N=C1/N(CCOCCN2CCN(Cc3ccc(Cl)nc3)/C2=N\[N+](=O)[O-])CCN1Cc1ccc(Cl)nc1` showed an inhibition constant Ki in test [1] of 530 nM. Further, in the test with Musca domestica [3], the mortality was determined as 0%. The LD50 with Musca domestica [2] was more than 1 mg/kg.

With `O=[N+]([O-])/N=C1\N(Cc2ccc(Cl)nc2)CCN1Cc1ccc(CN2CCN(Cc3ccc(Cl)nc3)/C2=N\[N+](=O)[O-])s1`, the inhibition constant Ki in test [1] was found to be 150 nM. In addition, the LD50 in the test with Musca domestica [2] was determined as 1 mg/kg.

In the case of `O=[N+]([O-])/N=C1/N(Cc2ccc(Cc3ccc(CN4CCN(Cc5ccc(Cl)nc5)/C4=N\[N+](=O)[O-])cc3)cc2)CCN1Cc1ccc(Cl)nc1`, the affinity in test [1], expressed as Ki, was 17000 nM. Besides, in the test on Musca domestica [3], the mortality worked out at 0%. Besides, in the test with Musca domestica [2], the LD50 is more than 1 mg/kg.

For `O=C(/N=C1/N(CCCCCCCN2CCN(Cc3ccc(Cl)nc3)/C2=N/C(=O)C(F)(F)F)CCN1Cc1ccc(Cl)nc1)C(F)(F)F`, the Ki in test [1] came out at 2900 nM. Besides, in the test with Musca domestica [3], the mortality came out at 0%. In addition, the 50% lethal dose (LD50) in the test with Musca domestica [2] was more than 1 mg/kg.

In test [1], `O=[N+]([O-])/N=C1/N(Cc2ccc(CN3CCN(Cc4ccc(Cl)nc4)/C3=N\[N+](=O)[O-])cc2)CCN1Cc1ccc(Cl)nc1` registered a Ki of 2270 nM. Also, the mortality in the test on Musca domestica [3] worked out at 0%. Moreover, the 50% lethal dose (LD50) in the test on Musca domestica [2] is more than 1 mg/kg.

In test [1], `O=[N+]([O-])/N=C1/N(CCCOCCCN2CCN(Cc3ccc(Cl)nc3)/C2=N\[N+](=O)[O-])CCN1Cc1ccc(Cl)nc1` showed an inhibition constant Ki of 2660 nM. Further, in the test with Musca domestica [3], the mortality was found to be 0%. In addition, the LD50 in the test with Musca domestica [2] was more than 1 mg/kg.

`O=C(CN1CCN(Cc2ccc(Cl)nc2)/C1=N\[N+](=O)[O-])OCCOC(=O)CN1CCN(Cc2ccc(Cl)nc2)/C1=N\[N+](=O)[O-]`: the affinity in test [1] corresponds to a Ki of 1550 nM. The mortality in the test on Musca domestica [3] was 0%. Further, the median lethal dose (LD50) in the test with Musca domestica [2] was more than 1 mg/kg.

In the case of `O=[N+]([O-])/N=C1\N(Cc2ccc(Cl)nc2)CCN1Cc1cccc(CN2CCN(Cc3ccc(Cl)nc3)/C2=N\[N+](=O)[O-])c1`, the affinity in test [1] corresponds to a Ki of 2770 nM. Besides, in the test with Musca domestica [3], the mortality was 0%. Further, the 50% lethal dose (LD50) in the test on Musca domestica [2] was more than 1 mg/kg.

Turning to `O=C(/N=C1/N(CCCCCCCCN2CCN(Cc3ccc(Cl)nc3)/C2=N\C(=O)C(F)(F)F)CCN1Cc1ccc(Cl)nc1)C(F)(F)F`, the Ki in test [1] is 26000 nM. Further, the mortality in the test with Musca domestica [3] stood at 0%. In the test with Musca domestica [2], the LD50 is more than 1 mg/kg.

For `O=C(/N=C1/N(CCCCCCN2CCN(Cc3ccc(Cl)nc3)/C2=N/C(=O)C(F)(F)F)CCN1Cc1ccc(Cl)nc1)C(F)(F)F`, the inhibition constant (Ki) in test [1] came to 26000 nM. For the same molecule, the mortality in the test with Musca domestica [3] is on record as 0%. For the same molecule, the LD50 in the test with Musca domestica [2] was more than 1 mg/kg.

Take `O=C(/N=C1/N(CCCCCN2CCN(Cc3ccc(Cl)nc3)/C2=N/C(=O)C(F)(F)F)CCN1Cc1ccc(Cl)nc1)C(F)(F)F`: affinity in test [1] was put at a Ki of 16000 nM. For the same molecule, in the test on Musca domestica [3], the mortality amounted to 0%. Moreover, the LD50 with Musca domestica [2] is more than 1 mg/kg.

`O=[N+]([O-])/N=C1\N(Cc2ccc(Cl)nc2)CCN1Cc1cccc(CN2CCN(Cc3ccc(Cl)nc3)/C2=N\[N+](=O)[O-])n1`: in test [1], the inhibition constant (Ki) is 5200 nM. The mortality in the test on Musca domestica [3] was found to be 0%. Moreover, the 50% lethal dose (LD50) in the test on Musca domestica [2] is more than 1 mg/kg.
